# IDE act – boosts human insulin-degrading enzyme activity in HEK cells. FAbeta-B cleavage, fluorescence polarization; 0% vehicle, 100% cell-free pure enzyme wells. activation, % at 5.96 µM. 340,000 compounds, 0.073% hits;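 active = activation above the mean of all tested compounds plus 3 SD, set per screening campaign, cut at about 17% in these data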
# TPT1 inhibitor – C. albicans TPT1 enzyme inhibition | recombinant caTPT1, FP RNA substrate dephosphorylation | inhibition, % at 5 µM | 300,000 compounds, 0.81% hits | AID 1962;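 active = inhibition above the mean of all tested compounds plus 3 SD, set per screening campaign, cut at about 24% in these data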;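 also: plate controls were DMSO alone for no effect and ferristatin control at 100 nM for full effect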
# CSN inh – blocks human CSN-mediated cullin deneddylation; Q92905; 360,000 compounds, 0.38% hits; Purified CSN, SCF-Nedd8-OG deneddylation, fluorescence polarization; inhibition, % at 12.5 µM;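 active = pattern-corrected inhibition above about 35%, with an unprinted fluorescence ratio check between 0.5 and 1.5, limit read from the data, passing the limit was not always enough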;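 also: 0% = enzyme with substrate and 100% = substrate without enzyme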
#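 Test system: Human Csn5 produced in HEK293T cells | Compound: 12.5 µM single point | Times: 90 min, room temperature | Signal: Fluorescence polarization readout | Read-out basis: % inhibition of substrate cleavage by Csn5 | Controls: no-enzyme wells high, enzyme-with-substrate wells low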
# TbMetRS inhib – blocks T. brucei methionyl-tRNA synthetase activity; purified T. brucei MetRS, ATP depletion, Kinase-Glo luminescence; inhibition, % at 11.9 µM; 360,000 compounds, 0.4% hits;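 active = inhibition above a per-plate cutoff of the control wells' mean inhibition plus 3 SD, cut at about 5.5% in these data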;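 also: 0% = DMSO wells median and 100% = median of wells with control inhibitor compound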
#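 Material: T. brucei methionyl-tRNA synthetase, purified; reagent: substrates ATP, L-methionine and bulk Escherichia coli tRNA; dosing: 11.9 µM single point; timing: 15 min plus 2 h at 25 °C; detection: luminescence of leftover ATP; evaluation: % inhibition; control set: DMSO-only wells as low control; replicates: singlicate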
# HNF4A DNA FP – change in binding of human HNF4 alpha to DNA. P41235. HNF4a-FITC DNA binding, fluorescence polarization, 1 h. activity change, % at 10 µM. 360,000 compounds, 0.3% hits. AID 1224865; in the data active = activity change above about 30%, passing the limit was not always enough
# Target sequence (P41235 whole entry, looked up): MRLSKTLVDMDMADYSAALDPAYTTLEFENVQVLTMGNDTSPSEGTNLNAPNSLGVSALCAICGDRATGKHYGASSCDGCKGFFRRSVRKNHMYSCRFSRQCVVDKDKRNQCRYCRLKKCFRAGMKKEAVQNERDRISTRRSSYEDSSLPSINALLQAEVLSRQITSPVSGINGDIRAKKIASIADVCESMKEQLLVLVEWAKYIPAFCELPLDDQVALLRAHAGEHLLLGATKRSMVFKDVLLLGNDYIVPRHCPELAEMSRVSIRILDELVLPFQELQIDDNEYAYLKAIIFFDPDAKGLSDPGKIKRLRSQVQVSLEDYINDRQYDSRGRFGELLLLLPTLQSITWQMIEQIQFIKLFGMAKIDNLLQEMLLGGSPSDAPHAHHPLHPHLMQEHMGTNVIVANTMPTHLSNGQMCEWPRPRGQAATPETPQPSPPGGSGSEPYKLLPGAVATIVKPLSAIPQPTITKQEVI
# IDE cell inh – inhibits human insulin-degrading enzyme in HEK cells | P14735 | FAbetaB cleavage, fluorescence polarization | inhibition, % at 5.59 µM | 320,000 compounds, 0.41% hits | AID 434962;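 active = percent inhibition above the average of all tested compounds plus 3 SD, set per screening campaign, cut at about 16% in these data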;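 also: IDE supplied by intact live HEK cells; FP after avidin binding of uncleaved biotin substrate so inhibition keeps polarization high; 0% = DMSO wells and 100% = 60 µM reference IDE inhibitor Ii1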
# TbMetRS confirm – confirmation of Trypanosoma brucei MetRS inhibitors; shares compounds with TbMetRS inhib; T. brucei MetRS enzyme, luminescence (ATP depletion); AID 624412; inhibition, % at 11.9 µM; 1,400 compounds, 93% hits; in the data active = inhibition above about 7%
# Jurkat cytotox – Jurkat T cell cytotoxicity for MetRS hits; Jurkat cells viability, ATP luminescence; 1,400 compounds, 12% hits; inhibition, % at 8.3 µM; AID 624413; shares compounds with TbMetRS inhib; in the data active = inhibition above about 15%;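 also: 0% = vehicle and 100% = reference inhibitor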
# TbMetRS FP orth – T. brucei MetRS inhibition, orthogonal assay | shares compounds with TbMetRS inhib | 1,400 compounds, 44% hits | purified T. brucei MetRS, fluorescence polarization | inhibition, % at 11.9 µM; in the data active = inhibition above about 17%;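 also: 0% = vehicle wells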
# * marks the source's active call; other numbers are inactive results; nt = no result given. An excerpt weighted towards active compounds, which were near 1.7% of everything screened.
SMILES,IDE act,TPT1 inhibitor,CSN inh,TbMetRS inhib,HNF4A DNA FP,IDE cell inh,TbMetRS confirm,Jurkat cytotox,TbMetRS FP orth
O=c1ccc(-c2ccc(S(=O)(=O)Nc3ccc(F)cc3)s2)n[nH]1,-2,-4,0,0,0,4,nt,nt,nt
CC(NC(=O)CCCc1ccccc1)c1ccncc1 (stereo not given),5,-5,-4,-1,-1,4,nt,nt,nt
COc1cccc(C(=O)COC(=O)CCC(=O)c2ccccc2)c1,8,-1,1,0,-1,-1,nt,nt,nt
CCN(CC)c1ccc(/C=N\NC(N)=O)cc1,-4,0,-5,0,-2,0,nt,nt,nt
CCOC(=O)/C(=C/C=C1\Sc2cc(C)c(C)cc2N1CC)C(C)=O,-124,nt,35,-1,171,nt,nt,nt,nt
COCCNC(=S)N(C)[C@H]1C[C@H]2c3cc(-c4ccccc4)ccc3CCN2C(=O)[C@H]1[C@H](C)O,nt,nt,-3,-1,-1,nt,nt,nt,nt
Cn1c(=O)c2c(ncn2CC(COCc2ccccc2)OCc2ccccc2)n(C)c1=O (stereo not given),8,-3,-2,0,-6,-4,nt,nt,nt
O=C(CCCSc1ccc(Cl)cc1)Nc1ccccc1O,3,0,-1,18*,0,0,38*,12,24*
C=CCn1c(Cc2ccccc2)n[nH]c1=S,1,-1,-3,-1,-2,3,nt,nt,nt
Cc1[nH]c2ccccc2c1C(=O)C(=O)N1CCN(c2ccccc2F)CC1,2,0,0,7.2*,-3,1,20*,-5,6
CCC1CCCCN1S(=O)(=O)c1ccc([N+](=O)[O-])cc1 (stereo not given),6,1,-1,-1,-2,0,nt,nt,nt
O=C(COC(=O)C1CC2C=CC1C2)NCc1ccc(F)cc1 (stereo not given),0,-5,5,0,-4,-4,nt,nt,nt
O=C(NCC(O)c1nc2ccccc2[nH]1)c1cc2ccccc2[nH]1 (stereo not given),nt,nt,0,51*,1,nt,68*,0,40*
O=C(CCc1nc2ccccc2[nH]1)NCc1ccc2c(c1)OCO2,1,-4,-7,20*,4,1,36*,-5,13
O=C(COn1nnc2ccccc21)N1CCN(Cc2ccccc2)CC1,2,1,1,0,0,3,nt,nt,nt
CCN1CCN(CCCOc2ccc(Cl)cc2Br)CC1,3,4,8,7.7*,-5,-2,13*,8,6
C=CCNC(=S)NNC(=O)COc1ccc2cc(Br)ccc2c1,-4,-1,-7,19*,1,2,46*,-1,24*
c1ccc(CNc2nc(NCc3cccs3)nc3ccsc23)cc1,nt,nt,-5,0,2,nt,nt,nt,nt
O=c1c2cc(Cl)ccc2[nH]c(=S)n1Cc1ccco1,-10,-3,4,8.1*,-4,4,13*,3,5
Cc1[nH]c2ccc(Cl)cc2c(=O)c1CN1CCCC1,1,-3,2,45*,-2,4,48*,10,28*
COc1cc([C@H]2OC[C@H]3[C@@H]2CO[C@@H]3c2ccc(O[C@H]3O[C@H](CO)[C@@H](O)[C@H](O)[C@H]3O)c(OC)c2)ccc1O[C@@H]1O[C@H](CO)[C@@H](O)[C@H](O)[C@H]1O,5,nt,-1,0,1,3,nt,nt,nt
COc1ccc(/C=C2\SC(=O)N(CCC(=O)Nc3ccccc3)C2=O)cc1OC,3,-2,-8,0,3,0,nt,nt,nt
O=C(NCc1nc2ccccc2[nH]1)C1=C[C@H](c2coc3ccccc3c2=O)C[C@H](OCc2ccc(CO)cc2)O1,3,1,1,24*,3,-1,58*,1,32*
O=C(Nc1ccccc1)Nc1ccc(S(=O)(=O)N2CCCCC2)cc1,0,-3,-3,7.8*,2,2,15*,7,23*
CCOC(=O)c1sc2nc(C)nc(SC(C)C(=O)NC3CC3)c2c1C (stereo not given),0,nt,1,0,-4,-4,nt,nt,nt
SMILES,IDE act,TPT1 inhibitor,CSN inh,TbMetRS inhib,HNF4A DNA FP,IDE cell inh,TbMetRS confirm,Jurkat cytotox,TbMetRS FP orth
O=c1[nH]c(COc2ccc(Br)cc2Cl)nc2ccccc12,3,-1,2,6.2*,0,1,30*,3,14
COc1ccc(NC(=O)CC2C(=O)N(C)C(=S)N2CCc2ccc(F)cc2)cc1 (stereo not given),nt,0,-6,50*,3,-6,67*,12,43*
Cc1cccc(NC(=O)CCN2CCCC(C)C2)c1 (stereo not given),1,1,0,0,3,1,nt,nt,nt
Cc1ccc(C)c(CC(=O)N2CCCC(c3cc(C(=O)NCc4ccccc4)no3)C2)c1 (stereo not given),nt,nt,-3,0,3,nt,nt,nt,nt
COc1ccc(N2C[C@H](CSC)[C@@H](CC(=O)Nc3ccc(Br)cc3)C2=O)cc1,nt,nt,0,19*,1,nt,43*,0,19*
CN(C)c1ccc(NC(=O)Cn2cc3c(n2)CCCC3)cc1,1,4,-5,16*,2,-1,16*,21*,4
CCCn1ccc(O)c(Cc2ccc(Cl)cc2)c1=O,8,-2,9,1,-1,-3,nt,nt,nt
COc1cc2nc(Nc3cccc(F)c3)nc(N)c2cc1OC,1,2,-1,9.1*,3,-2,29*,12,25*
Cc1ccc(NC(=O)CN(C)C(=O)c2ccc(Cl)c([N+](=O)[O-])c2)cc1,-3,-2,-4,36*,-1,1,58*,1,37*
Cc1cccc(CC(Cc2nc3ccccc3[nH]2)c2nc3ccccc3[nH]2)c1 (stereo not given),1,-9,7,8.4*,0,2,21*,10,9
Clc1ccc(OCCCCCN2CCCC2)c(Br)c1,-3,-2,-4,6.2*,5,0,13*,13,4
CC(C)C1CC(=O)NC(SCC(=O)Nc2ccc(Br)cc2)=C1C#N (stereo not given),2,1,-2,12*,1,-3,18*,9,7
O=C(Nc1ccccc1)Nc1cc(OCC(F)(F)F)cc(OCC(F)(F)F)c1,-4,nt,3,6.9*,-1,nt,15*,89*,72*
CC(CCc1ccccc1)NC(=O)c1ccc(-n2cncn2)c([N+](=O)[O-])c1 (stereo not given),4,-1,3,26*,3,-2,55*,5,31*
Oc1cc2c(cc1O)[C@H]1c3ccc(O)c(O)c3OC[C@@]1(O)C2,-14,nt,11,0,-5,1,nt,nt,nt
Nc1ncnc2nc(SCC(=O)Nc3cccc(C(F)(F)F)c3)[nH]c12,-4,0,6,33*,-1,-11,57*,-3,28*

# Source: PubChem (several laboratories)
